# Screens deposited in PubChem by several laboratories.
# This is a sample that favours compounds with a hit; in the whole collection about 4.6% have one here.
# NF-kB neuron act: NF-kB expression increase, human neuronal cells | NF-kB reporter expression; active compounds read high | fold change at 12.5 µM | hit rate 1.6% among 190,000 | AID 1239; in the data active = fold change above about 3.3
# MDM2 E3 inh: blocks human Mdm2 ubiquitin ligase activity; Q00987; cell-based MDM2 ubiquitination luciferase reporter, 2 h; 0 = plate control, 100 = twice control, blank-subtracted; hit rate 0.11% among 210,000; signal enhancement, % at 5 µM; AID 1230;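 active = signal enhancement of 30% or more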;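 note: luminescence tracks abundance of the self-degrading MDM2-luciferase fusion protein; higher signal means inhibition of MDM2 E3 ligase activity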
#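 Buffer or medium: Cells held in DMEM | Assay system: Stable mammalian line carrying autodegrading MDM2–luciferase fusion reporter | Quantity: 2000 cells/well | Times: 4 h settle plus 2 h compound, 37 °C | Doses: One concentration, 5 µM, with 0.2% DMSO | Technique: Luminescence with SteadyLite reagent, 15 min at room temperature | Benchmarks: Plate controls and plate blanks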
# Wee1 stabilizer: human Wee1 degradation inhibition, primary screen | P30291 | HeLa Luc-Wee1K328M stability, luciferase luminescence; 100% = proteasome inhibitor MG132 effect | reporter increase, % at 5 µM | hit rate 1.2% among 220,000 | AID 1321;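 active = activation above the mean of all tested compounds plus 3 SD, set per screening run, cut at about 8.8% in these data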;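 note: cells exposed to compound for 20 h before luminescence read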
# p97 ATPase inh: human p97 ATPase inhibition | hit rate 0.42% among 220,000 | inhibition, % at 8 µM | P55072 | recombinant p97 ATPase, Kinase-Glo ATP luminescence, 3 h | AID 1481; in the data active = inhibition above about 15%
# STAT1 activator: increases IFN-gamma driven STAT1 reporter signal | NIH 3T3 STAT1-luciferase reporter, luminescence; 100% = IFN-gamma alone, no compound | AID 932 | hit rate 2.6% among 200,000 | activation (% of control), % at 5.5 µM;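 active = activation above the screen-wide mean activation plus 3 SD, cut at about 130% in these data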
# APP 5'UTR act: activates APP 5'UTR luciferase reporter; hit rate 1% among 190,000; activation, % at 2 µM; SH-SY5Y APP 5'UTR luciferase reporter, luminescence; zero percent = DMSO vehicle wells;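 active = activation above a set limit, based on mean plus 3 SD of controls, cut at about 140% in these data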
# Numbers stand for hits; – = inactive; · = no result shown; ! = not confirmed by another sample.
SMILES,NF-kB neuron act,MDM2 E3 inh,Wee1 stabilizer,p97 ATPase inh,STAT1 activator,APP 5'UTR act
O=C(NCCc1cn2ccsc2n1)C1CCCCC1,–,–,–,–,–,–
CC(C)(C)C(=O)Nc1nnc(Cc2ccccc2)s1,–,·,–,–,–,–
Cc1nnc(SCC(C)C)[nH]c1=O,–,–,9.4,–,–,–
C/C(=N/NC(=O)c1cccs1)c1cccc(N)c1,–,–,–,–,–,–
O=C(O)Cn1nnnc1SCC(=O)Nc1ccc(F)cc1F,–,–,–,–,–,–
CCOC(=O)/C(C#N)=C/c1c[nH]c2ccccc12,–,–,10.1!,–,–,–
Fc1cccc(Cc2noc(CN3CCCCC3CCc3ccccn3)n2)c1 (stereo not drawn),–,–,–,–,–,–
COc1cc2nc(CN3CCC(C(O)(c4ccccc4)c4ccccc4)CC3)[nH]c(=O)c2cc1OC,–,–,–,–,–,–
C#CCOCCOCCOCCNc1nc(N2CCN(C(=O)C([C@@H](C)CC)n3cc(C(N)CC(C)C)nn3)CC2)nc(N2CCN(C(=O)[C@H](CCC(=O)O)n3cc(C(N)Cc4ccc(O)cc4)nn3)CC2)n1 (stereo partly drawn),–,·,11,–,–,–
Nc1ccc(C(=O)OCC(=O)Nc2cc([N+](=O)[O-])ccc2F)cc1,–,–,–,–,–,–
CCOC(=O)C(C)Oc1ccc(OCc2ccccc2)cc1 (stereo not drawn),–,–,–,–,–,–
COc1ccc(NC(=O)C(c2ccccc2)N(C)C(=O)c2ccc(=O)[nH]c2)cc1 (stereo not drawn),–,–,–,–,–,–
COc1ccc(N2CCN(S(=O)(=O)/C=C/c3ccccc3)CC2)cc1,–,–,9.3,–,–,–
O=C(CCCn1cnc([N+](=O)[O-])n1)Nc1ccc(F)c(Cl)c1,–,–,9.9,–,–,–
Cn1c(=O)c(C(=O)Nc2ccccc2S(N)(=O)=O)c(O)c2ccccc21,·,–,–,–,·,·
COCC(=O)Nc1ccc(OCc2ccccc2)cc1,–,–,–,–,131,–
CC(C)CCNC(=O)C(=O)Nc1ccccc1,–,–,–,–,128.6,–
Cc1ccc(OCCCn2c(=O)sc3ccccc32)cc1,–,·,–,–,–,–
COc1ccc(/C=N/NC(=O)c2cccc(NC(C)=O)c2)c(OC)c1,–,–,–,–,–,–
S=C(NCCc1ccccc1)Nc1ccc(Br)cn1,–,–,–,–,–,–
Cc1ccc(C(=S)N2CCN(Cc3ccccc3)CC2)s1,–,–,–,–,–,–
Cc1nn(C)cc1/C=C/C(=O)c1cccs1,6.3,–,–,–,–,–
Cc1ccc(C(=O)c2cc([N+](=O)[O-])ccc2N2CCOCC2)cc1C,–,·,–,–,–,–
CCN(CC1CCCO1)C(=O)CCc1nnc(Cc2ccc3c(c2)OCO3)o1 (stereo not drawn),–,–,–,–,–,–
Nc1ccc2nc(-c3ccccc3)[nH]c2c1,–,–,–,–,131,–
SMILES,NF-kB neuron act,MDM2 E3 inh,Wee1 stabilizer,p97 ATPase inh,STAT1 activator,APP 5'UTR act
CCn1c(COc2ccccc2C)nnc1SCC(=O)CC(=O)Nc1ccccc1,–,–,12,–,–,–
O=C(CC1(O)C(=O)N(CCc2ccccc2)c2ccccc21)c1ccccn1 (stereo not drawn),–,–,–,–,–,–
Clc1ccccc1-c1nc2nc3ccccc3nc2n1-c1ccc2c(c1)OCO2,–,–,–,–,–,–
CCN(CC)S(=O)(=O)c1ccc(C(=O)OCC(=O)NCCN2C(=O)CSC2=O)cc1,–,–,–,–,–,–
CCc1nnc(NS(=O)(=O)c2ccc(NS(=O)(=O)c3ccc(NC(C)=O)cc3)cc2)s1,–,–,–,–,–,·
CCOC(=O)c1ccc(Nc2ncccc2[N+](=O)[O-])cc1,7.84,–,–,–,134.8,151.1
NC(=S)Cc1nc2n(n1)Cc1ccccc1-2,–,–,–,–,–,–
COc1ccc2cc3c(N)c(C(=O)NCc4ccco4)sc3nc2c1,–,–,–,–,137.4,–
CCOC(=O)C/C(N)=N/NC(=O)c1ccc(Cl)cc1Cl,–,–,11,–,–,–
c1ccc(-n2nnnc2SCc2cn3ccccc3n2)cc1,–,–,–,–,–,–
Nc1nc(CSc2ccccn2)nc(Nc2ccccc2)n1,4.7,–,–,–,148,–
Cc1cc(-c2csc(NC(=O)c3ccc(C#N)cc3)n2)c(C)n1Cc1ccccc1,–,–,–,–,–,–
CCCOc1ccc(N2C(=O)CC(N3CCN(c4ccccc4OC)CC3)C2=O)cc1 (stereo not drawn),–,–,–,–,–,–
CCn1c2ccccc2c2cc(N=C3SC(CC(=O)Nc4ccccc4)C(=O)N3C)ccc21 (stereo not drawn),–,–,17.0,–,–,–
O=C1OC(c2ccccc2)=C/C1=C\N1CCOCC1,–,–,27,–,–,–
Cc1cc(C(=O)Nc2ccc(S(=O)(=O)N3CCCC3)cc2)no1,–,–,–,–,–,–
CC1CN(c2ncnc3c2cnn3-c2ccc(Cl)cc2)CC(C)O1 (stereo not drawn),–,–,–,–,146.7,–
COc1ccc(CC(=O)Nc2ccc(-c3noc(-c4cccc(OC)c4)n3)cc2)cc1,–,–,–,–,–,–
CC(C)(C)C1CCC(C(=O)OCC(=O)N2CCN(C(=O)c3ccco3)CC2)CC1 (stereo not drawn),–,–,–,–,–,–
O=C(Nc1cc(=O)[nH]c2ncnn12)c1ccccc1F,·,–,9.4,–,·,·
O=C1c2ccccc2CN1CCSC(=S)N1CCSCC1,–,–,–,–,134.2,–
O=C(NCCOc1ccccc1)c1ccccc1NC(=O)C1CCCO1 (stereo not drawn),–,–,9.9,–,–,–
Cc1ccc(OC(=O)c2sc3ncn(C)c(=O)c3c2C)cc1,3.35,–,–,–,135.5,–
CCn1cc(Br)c(C(=O)Nc2cccc(Cl)c2)n1,–,–,–,–,–,–
CCn1ccc(C(=O)NC2=C(C#N)CCC2)n1,–,–,9.7,–,–,–
CC(C)c1ccc(NC(=S)NC2CCCCCC2)cc1,–,–,–,–,140,–
O=[N+]([O-])c1ccc(O)c(C2=NNC(c3ccccc3F)C2)c1 (stereo not drawn),·,–,9.6,–,·,·
Cc1c(C(=O)Nc2ccccc2)csc1-c1ccccc1,5.17,–,–,–,137.2,189.3
COc1ccc(NC2c3ccccc3C(=O)N2c2ccccn2)cc1 (stereo not drawn),·,–,–,–,·,·
Cc1ccc(NC(=O)c2ccc(F)cc2F)cc1NS(C)(=O)=O,·,–,9.2,–,·,·
